Test system: HEK-293T
Assay: Multiplex assay against HEK293T
Assay type: toxicity, cell-based
Conditions: human
Summary of the method: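 Imaging took place on a CQ1 microscope at 37°C and 5% CO2 once compound had been added to live cells stained at seeding with Hoechst33342, BioTracker Green Microtubule Cytoskeleton Dye, MitoTracker Red and Annexin V Alexa Fluor 680. CellPathfinder machine-learning gating classed cells as Hoechst high-intensity objects or normal cells, classed normal cells as having healthy, pyknosed or fragmented nuclei, and classed pyknosed cells as mitotic or apoptotic. Tubulin, mitochondrial-mass and membrane-permeability phenotypes are per cents of the healthy-nucleus cells.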

[1] = 12 h, 1 µM, compound concentration 1 uM, replicate 1
[2] = 12 h, 1 µM, compound concentration 1 uM, replicate 2
[3] = 12 h, 10 µM, compound concentration 10 uM, replicate 1
[4] = 12 h, 10 µM, compound concentration 10 uM, replicate 2
[5] = 24 h, 1 µM, compound concentration 1 uM, replicate 1
[6] = 24 h, 1 µM, compound concentration 1 uM, replicate 2
[7] = 24 h, 10 µM, compound concentration 10 uM, replicate 1
[8] = 24 h, 10 µM, compound concentration 10 uM, replicate 2
[9] = 48 h, 1 µM, compound concentration 1 uM, replicate 1
[10] = 48 h, 1 µM, compound concentration 1 uM, replicate 2
[11] = 48 h, 10 µM, compound concentration 10 uM, replicate 1
[12] = 48 h, 10 µM, compound concentration 10 uM, replicate 2

Structure (SMILES): C[C@@H]1CC(=O)Nc2cccc(-c3ccc4c(c3)c(-c3cnn(C)c3)nn4C)c2N1
- Population Apoptotic (%) [1]: 36%
- Population Fragmented Nuclei (%) [1]: 7%
- Population Healthy Nuclei (%) [1]: 76%
- Population Hoechst High Intensity Objects (%) [1]: 7%
- Population Membrane Permeable-Phenotype (%) [1]: 0%
- Population Mitochondria Different-Phenotype (%) [1]: 51%
- Population Mitotic Cells (%) [1]: 63%
- Population Normal (%) [1]: 92%
- Population Pyknosed Nuclei (%) [1]: 16%
- Population Tubulin-Different-Phenotype (%) [1]: 39%
- Total Cell Count [1]: 305
- Population Apoptotic (%) [2]: 60%
- Population Fragmented Nuclei (%) [2]: 5%
- Population Healthy Nuclei (%) [2]: 77%
- Population Mitochondria Different-Phenotype (%) [2]: 65%
- Population Mitotic Cells (%) [2]: 39%
- Population Tubulin-Different-Phenotype (%) [2]: 26%
- Total Cell Count [2]: 349
- Population Apoptotic (%) [3]: 49%
- Population Fragmented Nuclei (%) [3]: 8%
- Population Healthy Nuclei (%) [3]: 74%
- Population Hoechst High Intensity Objects (%) [3]: 5%
- Population Membrane Permeable-Phenotype (%) [3]: 0%
- Population Mitochondria Different-Phenotype (%) [3]: 72%
- Population Mitotic Cells (%) [3]: 50%
- Population Normal (%) [3]: 94%
- Population Pyknosed Nuclei (%) [3]: 17%
- Population Tubulin-Different-Phenotype (%) [3]: 62%
- Total Cell Count [3]: 384
- Population Apoptotic (%) [4]: 38%
- Population Fragmented Nuclei (%) [4]: 5%
- Population Healthy Nuclei (%) [4]: 77%
- Population Hoechst High Intensity Objects (%) [4]: 12%
- Population Mitochondria Different-Phenotype (%) [4]: 86%
- Population Mitotic Cells (%) [4]: 62%
- Population Normal (%) [4]: 87%
- Population Pyknosed Nuclei (%) [4]: 16%
- Population Tubulin-Different-Phenotype (%) [4]: 56%
- Total Cell Count [4]: 345
- Population Apoptotic (%) [5]: 38%
- Population Fragmented Nuclei (%) [5]: 10%
- Population Healthy Nuclei (%) [5]: 74%
- Population Hoechst High Intensity Objects (%) [5]: 7%
- Population Membrane Permeable-Phenotype (%) [5]: 0%
- Population Mitochondria Different-Phenotype (%) [5]: 37%
- Population Mitotic Cells (%) [5]: 61%
- Population Normal (%) [5]: 92%
- Population Pyknosed Nuclei (%) [5]: 14%
- Population Tubulin-Different-Phenotype (%) [5]: 20%
- Total Cell Count [5]: 395
- Population Apoptotic (%) [6]: 50%
- Population Fragmented Nuclei (%) [6]: 8%
- Population Healthy Nuclei (%) [6]: 79%
- Population Hoechst High Intensity Objects (%) [6]: 6%
- Population Mitochondria Different-Phenotype (%) [6]: 48%
- Population Mitotic Cells (%) [6]: 50%
- Population Normal (%) [6]: 93%
- Population Pyknosed Nuclei (%) [6]: 11%
- Population Tubulin-Different-Phenotype (%) [6]: 16%
- Total Cell Count [6]: 422
- Population Apoptotic (%) [7]: 43%
- Population Fragmented Nuclei (%) [7]: 9%
- Population Healthy Nuclei (%) [7]: 76%
- Population Hoechst High Intensity Objects (%) [7]: 2%
- Population Membrane Permeable-Phenotype (%) [7]: 0%
- Population Mitochondria Different-Phenotype (%) [7]: 62%
- Population Mitotic Cells (%) [7]: 56%
- Population Normal (%) [7]: 97%
- Population Pyknosed Nuclei (%) [7]: 13%
- Population Tubulin-Different-Phenotype (%) [7]: 37%
- Total Cell Count [7]: 472
- Population Apoptotic (%) [8]: 57%
- Population Fragmented Nuclei (%) [8]: 8%
- Population Healthy Nuclei (%) [8]: 72%
- Population Hoechst High Intensity Objects (%) [8]: 5%
- Population Mitochondria Different-Phenotype (%) [8]: 68%
- Population Mitotic Cells (%) [8]: 42%
- Population Normal (%) [8]: 94%
- Population Pyknosed Nuclei (%) [8]: 19%
- Population Tubulin-Different-Phenotype (%) [8]: 28%
- Total Cell Count [8]: 381
- Population Apoptotic (%) [9]: 33%
- Population Fragmented Nuclei (%) [9]: 11%
- Population Healthy Nuclei (%) [9]: 80%
- Population Hoechst High Intensity Objects (%) [9]: 1%
- Population Membrane Permeable-Phenotype (%) [9]: 0%
- Population Mitochondria Different-Phenotype (%) [9]: 23%
- Population Mitotic Cells (%) [9]: 66%
- Population Normal (%) [9]: 98%
- Population Pyknosed Nuclei (%) [9]: 7%
- Population Tubulin-Different-Phenotype (%) [9]: 13%
- Total Cell Count [9]: 627
- Population Apoptotic (%) [10]: 30%
- Population Fragmented Nuclei (%) [10]: 9%
- Population Healthy Nuclei (%) [10]: 81%
- Population Hoechst High Intensity Objects (%) [10]: 2%
- Population Mitochondria Different-Phenotype (%) [10]: 30%
- Population Mitotic Cells (%) [10]: 69%
- Population Normal (%) [10]: 97%
- Population Pyknosed Nuclei (%) [10]: 9%
- Total Cell Count [10]: 593
- Population Apoptotic (%) [11]: 43%
- Population Fragmented Nuclei (%) [11]: 13%
- Population Healthy Nuclei (%) [11]: 80%
- Population Hoechst High Intensity Objects (%) [11]: 4%
- Population Membrane Permeable-Phenotype (%) [11]: 0%
- Population Mitochondria Different-Phenotype (%) [11]: 44%
- Population Mitotic Cells (%) [11]: 56%
- Population Normal (%) [11]: 95%
- Population Pyknosed Nuclei (%) [11]: 6%
- Population Tubulin-Different-Phenotype (%) [11]: 16%
- Total Cell Count [11]: 636
- Population Apoptotic (%) [12]: 42%
- Population Fragmented Nuclei (%) [12]: 12%
- Population Healthy Nuclei (%) [12]: 78%
- Population Hoechst High Intensity Objects (%) [12]: 2%
- Population Mitochondria Different-Phenotype (%) [12]: 53%
- Population Mitotic Cells (%) [12]: 57%
- Population Normal (%) [12]: 97%
- Population Pyknosed Nuclei (%) [12]: 9%
- Population Tubulin-Different-Phenotype (%) [12]: 20%
- Total Cell Count [12]: 521
